The record followed here is ChEMBL document CHEMBL5705888, “Substrate specificity and inhibitors of LRRK2, a protein kinase mutated in Parkinson's disease” (Biochem J, 2009).

Structures are written as SMILES.

Experiment [1] deals with Homeodomain-interacting protein kinase 2 (Homo sapiens) (UniProt Q9H2X6). The experiment is described as follows: Inhibition of HIPK2 (unknown origin) at 1 uM incubated for 30 mins in presence of [gamma-33P]ATP by multidrop micro reagent based assay relative to control; values are per cent of control.
Experiment [2] has as its target Serine/threonine-protein kinase 26 (Homo sapiens) (UniProt Q9P289). The experiment is described as follows: Inhibition of MST4 (unknown origin) at 1 uM incubated for 30 mins in presence of [gamma-33P]ATP by multidrop micro reagent based assay relative to control.
Experiment [3] concerns the target Mitogen-activated protein kinase kinase kinase 11 (Homo sapiens) (UniProt Q16584). The experiment can be described thus: Inhibition of MLK3 (unknown origin) at 10 uM incubated for 30 mins in presence of [gamma-33P]ATP by multidrop micro reagent based assay relative to control.
The target in experiment [4] is Tyrosine-protein kinase CSK (Homo sapiens) (UniProt P41240). The experiment is described as follows: Residual activity of CSK (unknown origin) at 10 uM incubated for 30 mins in presence of [gamma-33P]ATP by multidrop micro reagent based assay relative to control.
Experiment [5] addresses T1, MAP kinase-activated protein kinase 5 (Homo sapiens) (UniProt Q8IW41).
T1 sequence (whole entry): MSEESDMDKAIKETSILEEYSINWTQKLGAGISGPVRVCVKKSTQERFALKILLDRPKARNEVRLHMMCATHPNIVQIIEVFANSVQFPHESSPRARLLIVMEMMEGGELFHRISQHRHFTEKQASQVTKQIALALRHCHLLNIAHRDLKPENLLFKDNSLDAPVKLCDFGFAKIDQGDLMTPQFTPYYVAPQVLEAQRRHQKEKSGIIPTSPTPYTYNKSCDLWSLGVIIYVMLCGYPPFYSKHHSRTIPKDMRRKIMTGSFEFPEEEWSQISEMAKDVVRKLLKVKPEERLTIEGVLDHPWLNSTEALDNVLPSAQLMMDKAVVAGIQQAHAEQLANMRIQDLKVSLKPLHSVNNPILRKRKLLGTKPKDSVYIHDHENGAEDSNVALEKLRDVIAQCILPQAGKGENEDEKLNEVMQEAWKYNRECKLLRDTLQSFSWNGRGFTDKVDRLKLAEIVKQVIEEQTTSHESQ
The experiment is described as follows: Inhibition of PRAK (unknown origin) at 10 uM incubated for 30 mins in presence of [gamma-33P]ATP by multidrop micro reagent based assay relative to control; values are per cent of control.

Experiment [6] has as its target Insulin-like growth factor 1 receptor (Homo sapiens) (UniProt P08069). The experiment is described as follows: Inhibition of IGF-1R (unknown origin) at 10 uM incubated for 30 mins in presence of [gamma-33P]ATP by multidrop micro reagent based assay relative to control.
The target of experiment [7] is Serine/threonine-protein kinase 26 (Homo sapiens) (UniProt Q9P289). The experiment can be described thus: Inhibition of MST4 (unknown origin) at 10 uM incubated for 30 mins in presence of [gamma-33P]ATP by multidrop micro reagent based assay relative to control. The essentials:
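Single-concentration screen across a panel of 85 protein kinases. Activity is expressed as a percentage of control incubations run without inhibitor.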

Experiment [8] has as its target T2, Serine/threonine-protein kinase Nek2 (Homo sapiens) (UniProt P51955).
T2 sequence (whole entry): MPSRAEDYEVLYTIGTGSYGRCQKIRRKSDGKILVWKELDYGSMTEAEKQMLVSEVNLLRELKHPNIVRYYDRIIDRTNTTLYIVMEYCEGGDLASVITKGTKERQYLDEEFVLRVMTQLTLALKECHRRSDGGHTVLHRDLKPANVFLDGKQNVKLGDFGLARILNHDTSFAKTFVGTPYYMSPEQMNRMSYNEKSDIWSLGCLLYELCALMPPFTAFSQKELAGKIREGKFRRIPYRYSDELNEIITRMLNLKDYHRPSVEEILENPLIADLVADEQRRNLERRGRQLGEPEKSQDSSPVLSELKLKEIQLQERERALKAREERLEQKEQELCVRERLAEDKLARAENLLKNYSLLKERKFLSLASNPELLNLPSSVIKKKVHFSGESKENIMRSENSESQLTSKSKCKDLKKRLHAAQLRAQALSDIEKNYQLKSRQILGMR
The experiment is described as follows: Inhibition of NEK2a (unknown origin) at 10 uM incubated for 30 mins in presence of [gamma-33P]ATP by multidrop micro reagent based assay relative to control; values are per cent of control.

In experiment [9] the target is T3, Mitogen-activated protein kinase 15 (Homo sapiens) (UniProt Q8TD08).
T3 sequence (whole entry): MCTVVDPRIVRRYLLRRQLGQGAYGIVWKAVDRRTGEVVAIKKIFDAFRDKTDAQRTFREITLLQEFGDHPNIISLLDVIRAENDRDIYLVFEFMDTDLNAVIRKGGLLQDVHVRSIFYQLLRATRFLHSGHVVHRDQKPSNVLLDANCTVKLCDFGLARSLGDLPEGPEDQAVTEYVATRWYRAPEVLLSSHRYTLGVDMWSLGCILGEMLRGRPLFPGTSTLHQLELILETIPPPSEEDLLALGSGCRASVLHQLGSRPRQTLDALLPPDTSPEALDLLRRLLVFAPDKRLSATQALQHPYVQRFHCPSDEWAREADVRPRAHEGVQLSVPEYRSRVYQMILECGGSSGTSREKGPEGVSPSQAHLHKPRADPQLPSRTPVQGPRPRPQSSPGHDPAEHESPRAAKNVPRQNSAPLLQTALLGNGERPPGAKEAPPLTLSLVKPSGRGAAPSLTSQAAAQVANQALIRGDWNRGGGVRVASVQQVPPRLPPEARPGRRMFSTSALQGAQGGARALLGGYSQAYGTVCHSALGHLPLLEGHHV
The experiment can be described thus: Inhibition of ERK8 (unknown origin) at 10 uM incubated for 30 mins in presence of [gamma-33P]ATP by multidrop micro reagent based assay relative to control.

The target in experiment [10] is Tyrosine-protein kinase BTK (Homo sapiens) (UniProt Q06187). The experiment is described as follows: Inhibition of BTK (unknown origin) at 10 uM incubated for 30 mins in presence of [gamma-33P]ATP by multidrop micro reagent based assay relative to control; values are per cent of control.
Tyrosine-protein kinase BTK (Homo sapiens), sequence (Q06187 whole entry): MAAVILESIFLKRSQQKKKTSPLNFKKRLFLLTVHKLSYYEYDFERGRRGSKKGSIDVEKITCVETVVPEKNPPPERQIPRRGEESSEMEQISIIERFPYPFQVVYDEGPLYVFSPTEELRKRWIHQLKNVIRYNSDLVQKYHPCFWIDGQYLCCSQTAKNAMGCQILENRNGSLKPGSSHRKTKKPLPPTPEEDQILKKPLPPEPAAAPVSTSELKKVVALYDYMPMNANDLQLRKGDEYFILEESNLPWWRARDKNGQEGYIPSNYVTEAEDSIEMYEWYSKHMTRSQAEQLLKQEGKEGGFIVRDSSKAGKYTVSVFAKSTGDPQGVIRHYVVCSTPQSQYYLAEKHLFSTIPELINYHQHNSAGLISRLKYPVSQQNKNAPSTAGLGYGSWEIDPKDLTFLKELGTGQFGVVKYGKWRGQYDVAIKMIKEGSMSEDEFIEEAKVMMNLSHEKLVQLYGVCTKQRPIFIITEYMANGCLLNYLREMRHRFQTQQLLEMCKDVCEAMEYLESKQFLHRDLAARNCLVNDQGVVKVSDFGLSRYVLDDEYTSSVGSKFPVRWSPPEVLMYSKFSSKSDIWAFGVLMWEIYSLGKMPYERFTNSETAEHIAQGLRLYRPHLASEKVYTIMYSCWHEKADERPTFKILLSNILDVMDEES

Serine/threonine-protein kinase 26 (Homo sapiens), sequence (Q9P289 2-416 limits assumed): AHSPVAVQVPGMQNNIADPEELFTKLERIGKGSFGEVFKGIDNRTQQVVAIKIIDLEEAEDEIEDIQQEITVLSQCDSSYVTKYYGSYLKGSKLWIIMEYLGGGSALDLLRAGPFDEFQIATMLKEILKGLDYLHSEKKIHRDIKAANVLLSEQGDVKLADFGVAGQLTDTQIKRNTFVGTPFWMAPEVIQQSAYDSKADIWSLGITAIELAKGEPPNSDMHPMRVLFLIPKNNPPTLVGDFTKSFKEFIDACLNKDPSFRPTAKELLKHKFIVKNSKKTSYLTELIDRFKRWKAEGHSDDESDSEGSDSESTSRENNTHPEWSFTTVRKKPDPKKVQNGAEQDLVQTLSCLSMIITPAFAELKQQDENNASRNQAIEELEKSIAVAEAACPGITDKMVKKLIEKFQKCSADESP
Mitogen-activated protein kinase kinase kinase 11 (Homo sapiens), sequence (Q16584 whole entry, looked up): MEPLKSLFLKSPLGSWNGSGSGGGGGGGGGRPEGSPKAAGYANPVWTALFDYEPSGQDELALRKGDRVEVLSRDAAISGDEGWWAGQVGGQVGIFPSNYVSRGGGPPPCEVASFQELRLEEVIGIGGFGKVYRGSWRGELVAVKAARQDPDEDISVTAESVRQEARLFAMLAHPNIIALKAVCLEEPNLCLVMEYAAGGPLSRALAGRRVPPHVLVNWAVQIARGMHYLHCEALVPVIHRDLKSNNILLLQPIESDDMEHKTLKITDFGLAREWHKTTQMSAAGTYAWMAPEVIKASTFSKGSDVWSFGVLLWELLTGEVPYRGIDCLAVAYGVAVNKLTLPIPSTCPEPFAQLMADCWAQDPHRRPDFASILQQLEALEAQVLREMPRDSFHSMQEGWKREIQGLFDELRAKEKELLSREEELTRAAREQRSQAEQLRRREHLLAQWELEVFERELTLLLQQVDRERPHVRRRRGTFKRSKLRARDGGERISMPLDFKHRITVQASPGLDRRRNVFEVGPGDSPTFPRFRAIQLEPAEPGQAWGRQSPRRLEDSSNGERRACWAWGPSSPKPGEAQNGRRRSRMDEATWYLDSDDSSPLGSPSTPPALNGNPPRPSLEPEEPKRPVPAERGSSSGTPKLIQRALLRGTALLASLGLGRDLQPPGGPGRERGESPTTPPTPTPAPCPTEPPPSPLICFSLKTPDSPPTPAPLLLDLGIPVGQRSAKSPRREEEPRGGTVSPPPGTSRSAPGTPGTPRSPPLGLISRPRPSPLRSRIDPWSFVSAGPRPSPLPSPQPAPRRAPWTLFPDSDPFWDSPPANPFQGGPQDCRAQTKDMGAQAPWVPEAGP
Insulin-like growth factor 1 receptor (Homo sapiens), sequence (P08069 31-736 limits assumed): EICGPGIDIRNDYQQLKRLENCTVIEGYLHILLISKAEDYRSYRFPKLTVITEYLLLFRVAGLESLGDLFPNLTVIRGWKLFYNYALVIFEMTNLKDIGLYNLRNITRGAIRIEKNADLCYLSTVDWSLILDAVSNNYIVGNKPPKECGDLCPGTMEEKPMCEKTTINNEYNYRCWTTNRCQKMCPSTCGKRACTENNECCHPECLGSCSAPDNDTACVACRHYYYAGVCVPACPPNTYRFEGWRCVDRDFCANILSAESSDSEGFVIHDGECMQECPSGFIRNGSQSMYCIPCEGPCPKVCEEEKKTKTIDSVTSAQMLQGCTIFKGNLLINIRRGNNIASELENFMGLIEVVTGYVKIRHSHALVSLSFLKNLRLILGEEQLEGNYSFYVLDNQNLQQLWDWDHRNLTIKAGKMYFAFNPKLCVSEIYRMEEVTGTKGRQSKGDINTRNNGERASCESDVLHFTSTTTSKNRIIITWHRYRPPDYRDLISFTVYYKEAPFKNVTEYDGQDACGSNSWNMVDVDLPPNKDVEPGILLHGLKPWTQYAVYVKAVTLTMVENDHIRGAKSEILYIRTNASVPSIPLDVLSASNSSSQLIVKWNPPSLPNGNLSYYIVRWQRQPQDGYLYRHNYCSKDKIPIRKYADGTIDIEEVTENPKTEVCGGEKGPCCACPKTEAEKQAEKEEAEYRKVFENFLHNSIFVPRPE
Insulin-like growth factor 1 receptor (Homo sapiens), sequence (P08069 741-1367 limits assumed): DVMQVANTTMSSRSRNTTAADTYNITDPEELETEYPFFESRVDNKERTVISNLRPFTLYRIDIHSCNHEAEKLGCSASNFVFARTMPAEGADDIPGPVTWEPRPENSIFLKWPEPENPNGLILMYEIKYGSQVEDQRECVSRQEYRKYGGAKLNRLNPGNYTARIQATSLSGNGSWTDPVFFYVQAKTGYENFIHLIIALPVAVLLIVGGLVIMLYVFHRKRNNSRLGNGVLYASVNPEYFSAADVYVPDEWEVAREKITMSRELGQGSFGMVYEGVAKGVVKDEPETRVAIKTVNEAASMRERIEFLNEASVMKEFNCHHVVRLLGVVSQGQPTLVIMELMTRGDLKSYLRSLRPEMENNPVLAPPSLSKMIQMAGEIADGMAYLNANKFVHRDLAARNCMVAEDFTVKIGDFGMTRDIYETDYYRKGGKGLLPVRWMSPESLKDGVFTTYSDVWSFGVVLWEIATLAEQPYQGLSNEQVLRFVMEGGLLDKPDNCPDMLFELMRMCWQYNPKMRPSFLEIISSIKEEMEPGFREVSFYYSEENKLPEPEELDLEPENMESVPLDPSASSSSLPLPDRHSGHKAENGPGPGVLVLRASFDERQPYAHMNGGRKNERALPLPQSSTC
Homeodomain-interacting protein kinase 2 (Homo sapiens), sequence (Q9H2X6 whole entry, looked up): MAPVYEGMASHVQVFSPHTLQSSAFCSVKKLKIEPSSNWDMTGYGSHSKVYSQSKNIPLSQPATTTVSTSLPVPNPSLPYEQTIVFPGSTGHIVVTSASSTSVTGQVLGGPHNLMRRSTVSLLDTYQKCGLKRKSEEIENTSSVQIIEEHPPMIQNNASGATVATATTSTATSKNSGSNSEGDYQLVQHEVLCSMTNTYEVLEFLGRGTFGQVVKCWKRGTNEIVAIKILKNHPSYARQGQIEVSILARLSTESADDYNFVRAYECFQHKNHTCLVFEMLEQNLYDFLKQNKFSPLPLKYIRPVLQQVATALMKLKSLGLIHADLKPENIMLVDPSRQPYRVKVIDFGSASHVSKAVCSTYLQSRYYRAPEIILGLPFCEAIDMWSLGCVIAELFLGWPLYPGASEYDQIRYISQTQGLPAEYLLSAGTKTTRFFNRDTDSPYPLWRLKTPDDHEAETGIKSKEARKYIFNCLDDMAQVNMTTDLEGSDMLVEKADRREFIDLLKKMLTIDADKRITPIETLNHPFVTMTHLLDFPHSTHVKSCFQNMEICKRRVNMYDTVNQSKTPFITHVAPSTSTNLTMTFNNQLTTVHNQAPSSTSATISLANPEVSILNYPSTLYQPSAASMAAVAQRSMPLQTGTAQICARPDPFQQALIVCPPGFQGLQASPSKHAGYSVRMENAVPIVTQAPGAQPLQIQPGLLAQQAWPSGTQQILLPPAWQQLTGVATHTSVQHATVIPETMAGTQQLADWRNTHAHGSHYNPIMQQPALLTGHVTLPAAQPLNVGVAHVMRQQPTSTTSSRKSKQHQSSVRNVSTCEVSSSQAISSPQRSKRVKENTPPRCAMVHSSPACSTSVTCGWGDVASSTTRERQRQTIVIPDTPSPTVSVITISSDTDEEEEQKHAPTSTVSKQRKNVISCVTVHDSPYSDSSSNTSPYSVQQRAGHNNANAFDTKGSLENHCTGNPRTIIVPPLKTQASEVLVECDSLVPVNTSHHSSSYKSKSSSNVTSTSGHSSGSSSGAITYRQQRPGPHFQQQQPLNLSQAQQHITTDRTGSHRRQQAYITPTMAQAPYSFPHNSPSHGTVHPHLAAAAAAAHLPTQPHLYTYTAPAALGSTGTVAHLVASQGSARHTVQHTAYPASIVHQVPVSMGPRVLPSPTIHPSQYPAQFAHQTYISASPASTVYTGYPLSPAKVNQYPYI
Tyrosine-protein kinase CSK (Homo sapiens), sequence (P41240 2-450 limits assumed): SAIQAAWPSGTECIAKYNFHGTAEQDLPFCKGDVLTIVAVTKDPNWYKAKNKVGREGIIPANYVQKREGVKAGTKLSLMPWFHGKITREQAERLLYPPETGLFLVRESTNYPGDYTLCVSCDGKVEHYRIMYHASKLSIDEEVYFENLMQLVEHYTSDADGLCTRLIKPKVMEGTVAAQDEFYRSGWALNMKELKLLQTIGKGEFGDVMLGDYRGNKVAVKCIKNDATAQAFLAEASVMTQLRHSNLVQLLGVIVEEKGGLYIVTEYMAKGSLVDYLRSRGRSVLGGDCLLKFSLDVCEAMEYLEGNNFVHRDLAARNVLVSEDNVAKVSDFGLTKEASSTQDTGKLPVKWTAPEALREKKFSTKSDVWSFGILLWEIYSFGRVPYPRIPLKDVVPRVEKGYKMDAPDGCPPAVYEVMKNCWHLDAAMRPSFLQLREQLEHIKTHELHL

Take `CC1=C(C(=O)Nc2cc3cn[nH]c3cc2F)C(c2ccc(C(F)(F)F)cc2)CC(=O)N1` (stereo not given): the residual activity in [1] worked out at 104%; in experiment [2], 70%.
In the case of `C[C@@H](N)[C@H]1CC[C@H](C(=O)Nc2ccncc2)CC1`, the results for the inhibition in experiment [3], in [6] and in experiment [7] were 110%, 99% and 67%, respectively. Also, the residual activity is 104% in [4], 88% in experiment [5] and 104% in experiment [8].
On to `O=S(=O)(c1cccc2cnccc12)N1CCCNCC1` [FASUDIL], for which the inhibition in [9] came out at 68%. In experiment [10], the residual activity came out at 112%.

One may read the inhibition as the drop in the measured response relative to a control, in per cent.
